Reference: ChEMBL document CHEMBL2150901, “Synthesis and biological activity of tricyclic cycloalkylimidazo-, pyrimido- and diazepinopurinediones” (Eur J Med Chem, 2011)
Calls of active or inactive are those of the source. The rule behind the calls is not given here.

Key:
Mus musculus [1] = test: Neurotoxicity in F1 albino mouse assessed as minimal motor impairment at 300 mg/kg, ip after 4 hrs by rotorod test; format: toxicity, organism-based; parameters: dose 300 mg/kg, route intraperitoneal; conditions: in vivo
Outline: (§1)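 Male albino F-1 mice (18–25 g), groups of 1–5 (rotorod 2–8). Compound given ip as a suspension in 0.5% methylcellulose at 30, 100 and 300 mg/kg. Seizures by maximal electroshock or subcutaneous pentylenetetrazole; neurotoxicity by rotorod. Read at 0.5 and 4 h, with some at 0.25, 1 and 2 h. Value is the minimum active dose, with protected (or toxic)/tested animals.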

Mus musculus [2] = test: Anticonvulsant activity in F1 albino mouse assessed as protection against maximal electroshock-induced seizures at 300 mg/kg, ip after 4 hrs; format: functional, organism-based; parameters: dose 300 mg/kg; outline: as §1
Mus musculus [3] = test: Neurotoxicity in F1 albino mouse assessed as minimal motor impairment at 300 mg/kg, ip after 0.5 hrs by rotorod test; format: toxicity, organism-based; parameters: dose 300 mg/kg, route intraperitoneal; conditions: in vivo; outline: as §1
Adenosine receptor A1 [4] = target: T1, Adenosine receptor A1 (Rattus norvegicus, UniProt P25099); test: Displacement of [3H]CCPA from adenosine A1 receptor in rat brain cortical membrane; format: cell membranes
T1 sequence (P25099 whole entry): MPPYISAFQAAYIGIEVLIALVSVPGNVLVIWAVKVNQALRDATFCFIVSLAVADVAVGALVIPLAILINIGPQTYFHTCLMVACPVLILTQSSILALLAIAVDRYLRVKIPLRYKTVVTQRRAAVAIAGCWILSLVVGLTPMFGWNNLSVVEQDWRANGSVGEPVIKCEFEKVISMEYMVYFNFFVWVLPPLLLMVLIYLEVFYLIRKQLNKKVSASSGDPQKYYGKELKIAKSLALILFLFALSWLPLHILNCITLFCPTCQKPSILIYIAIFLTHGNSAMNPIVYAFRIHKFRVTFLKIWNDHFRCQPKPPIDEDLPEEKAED

Mus musculus [5] = test: Anticonvulsant activity in F1 albino mouse assessed as protection against subcutaneous pentylenetetrazole-induced seizures at 100 mg/kg, ip after 0.5 hrs; format: functional, organism-based; parameters: dose 100 mg/kg; outline: as §1
Adenosine receptor A2a [6] = target: Adenosine receptor A2a (Rattus norvegicus, UniProt P30543); test: Displacement of [3H]MSX-2 from adenosine A2A receptor in rat brain striatal membrane; format: cell membranes
Chain of Adenosine receptor A2a (Rattus norvegicus, UniProt P30543) (P30543 whole entry): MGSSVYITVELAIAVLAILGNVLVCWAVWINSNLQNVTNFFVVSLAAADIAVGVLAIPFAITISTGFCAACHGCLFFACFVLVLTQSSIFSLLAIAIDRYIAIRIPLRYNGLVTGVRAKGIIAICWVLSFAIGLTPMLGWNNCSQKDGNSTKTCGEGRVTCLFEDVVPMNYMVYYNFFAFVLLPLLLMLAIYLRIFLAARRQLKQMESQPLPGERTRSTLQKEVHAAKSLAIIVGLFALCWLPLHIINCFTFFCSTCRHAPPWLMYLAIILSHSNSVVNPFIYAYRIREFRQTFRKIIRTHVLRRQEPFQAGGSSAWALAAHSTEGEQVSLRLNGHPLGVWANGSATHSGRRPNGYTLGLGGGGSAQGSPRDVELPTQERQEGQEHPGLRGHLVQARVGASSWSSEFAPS

Mus musculus [7] = test: Anticonvulsant activity in F1 albino mouse assessed as protection against maximal electroshock-induced seizures at 300 mg/kg, ip after 0.25 hrs; format: functional, organism-based; parameters: dose 300 mg/kg; outline: as §1
Mus musculus [8] = test: Anticonvulsant activity in F1 albino mouse assessed as protection against maximal electroshock-induced seizures at 300 mg/kg, ip after 1 hr; format: functional, organism-based; parameters: dose 300 mg/kg; outline: as §1
Mus musculus [9] = test: Neurotoxicity in F1 albino mouse assessed as minimal motor impairment at 300 mg/kg, ip after 1 hr by rotorod test; format: toxicity, organism-based; parameters: dose 300 mg/kg, route intraperitoneal; conditions: in vivo; outline: as §1
Adenosine receptor A1 [10] = target: T2, Adenosine receptor A1 (Homo sapiens, UniProt P30542); test: Displacement of [3H]CCPA from human recombinant adenosine A1 receptor expressed in CHO cells; format: cell-based
T2 sequence (P30542 whole entry): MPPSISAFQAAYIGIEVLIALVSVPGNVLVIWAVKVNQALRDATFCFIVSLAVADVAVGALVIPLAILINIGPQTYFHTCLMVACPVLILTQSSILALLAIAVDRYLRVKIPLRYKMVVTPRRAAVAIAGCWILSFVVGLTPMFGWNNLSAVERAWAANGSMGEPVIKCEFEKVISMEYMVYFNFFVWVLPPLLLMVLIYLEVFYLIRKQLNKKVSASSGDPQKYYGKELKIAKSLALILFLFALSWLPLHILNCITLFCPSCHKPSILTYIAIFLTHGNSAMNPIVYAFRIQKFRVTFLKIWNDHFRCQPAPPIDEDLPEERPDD

Mus musculus [11] = test: Anticonvulsant activity in F1 albino mouse assessed as protection against subcutaneous pentylenetetrazole-induced seizures at 300 mg/kg, ip after 4 hrs; format: functional, organism-based; parameters: dose 300 mg/kg; outline: as §1
CHO [12] = test: Selectivity ratio of Ki for human recombinant adenosine A2A receptor expressed in CHO cells to Ki for adenosine A2A receptor in rat brain striatal membrane; format: cell-based
Outline: (§2)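 Ki ratios from radioligand competition binding. Rat A1 used brain cortical membranes and rat A2A used brain striatal membranes. Human A1 and A2A used membranes of CHO cells expressing the receptors. A1 radioligand [³H]CCPA; A2A radioligand [³H]MSX-2. Potent compounds were tested at 6–7 concentrations spanning 3 orders of magnitude.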

Adenosine receptor A3 = target: T3, Adenosine receptor A3 (Homo sapiens, UniProt P0DMS8); test: Displacement of [3H]PSB-11 from human recombinant adenosine A3 receptor expressed in CHO cells; format: cell-based
T3 sequence (P0DMS8 whole entry): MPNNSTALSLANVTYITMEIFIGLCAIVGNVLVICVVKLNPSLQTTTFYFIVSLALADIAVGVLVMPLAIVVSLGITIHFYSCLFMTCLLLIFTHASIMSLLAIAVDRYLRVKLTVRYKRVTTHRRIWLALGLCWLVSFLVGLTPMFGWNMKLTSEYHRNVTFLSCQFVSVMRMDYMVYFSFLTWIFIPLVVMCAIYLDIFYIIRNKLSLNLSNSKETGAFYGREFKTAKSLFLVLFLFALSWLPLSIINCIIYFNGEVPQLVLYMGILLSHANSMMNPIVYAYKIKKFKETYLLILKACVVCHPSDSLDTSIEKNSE

Mus musculus [13] = test: Anticonvulsant activity in F1 albino mouse assessed as protection against subcutaneous pentylenetetrazole-induced seizures at 300 mg/kg, ip after 1 hr; format: functional, organism-based; parameters: dose 300 mg/kg; outline: as §1
Mus musculus [14] = test: Anticonvulsant activity in F1 albino mouse assessed as protection against maximal electroshock-induced seizures at 300 mg/kg, ip after 0.5 hrs; format: functional, organism-based; parameters: dose 300 mg/kg; outline: as §1
Mus musculus [15] = test: Neurotoxicity in F1 albino mouse assessed as minimal motor impairment at 300 mg/kg, ip after 0.25 hrs by rotorod test; format: toxicity, organism-based; parameters: dose 300 mg/kg, route intraperitoneal; conditions: in vivo; outline: as §1
CHO [16] = test: Selectivity ratio of Ki for adenosine A1 receptor in rat brain cortical membrane to Ki for human recombinant adenosine A1 receptor expressed in CHO cells; format: cell-based; outline: as §2
[17] = target: T4, Adenosine receptor A3 (Homo sapiens) (UniProt P0DMS8); test: Displacement of [3H]PSB-11 from human recombinant adenosine A3 receptor expressed in CHO cells at 10 uM; format: cell-based
T4 sequence (whole entry): T3 sequence (P0DMS8 whole entry)
Outline: (§3)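 CHO cell membranes expressing the human receptor. Radioligands: A1 [3H]CCPA; A2B [3H]ZM241385 or [3H]PSB-603; A3 [3H]PSB-11. […] Potent compounds run at 6–7 concentrations spanning 3 orders of magnitude; Ki ± SEM.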

[18] = target: T5, Adenosine receptor A2b (Homo sapiens) (UniProt P29275); test: Displacement of [3H]PSB-603 from human recombinant adenosine A2B receptor expressed in CHO cells at 10 uM; format: cell-based; outline: as §3
T5 sequence (whole entry): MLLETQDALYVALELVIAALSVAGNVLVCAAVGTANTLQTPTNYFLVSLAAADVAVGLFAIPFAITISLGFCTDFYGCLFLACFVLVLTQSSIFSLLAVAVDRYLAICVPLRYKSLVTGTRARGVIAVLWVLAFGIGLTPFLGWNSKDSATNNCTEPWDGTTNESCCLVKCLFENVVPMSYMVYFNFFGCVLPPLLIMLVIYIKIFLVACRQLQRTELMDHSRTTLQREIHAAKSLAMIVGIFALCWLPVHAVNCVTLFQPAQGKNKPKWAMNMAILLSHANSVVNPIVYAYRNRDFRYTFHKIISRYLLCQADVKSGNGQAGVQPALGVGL

Adenosine receptor A2b = target: T6, Adenosine receptor A2b (Homo sapiens, UniProt P29275); test: Displacement of [3H]PSB-603 from human recombinant adenosine A2B receptor expressed in CHO cells; format: cell-based; outline: as §3
T6 sequence (P29275 whole entry): T5 sequence (whole entry)

Mus musculus [19] = test: Anticonvulsant activity in F1 albino mouse assessed as protection against subcutaneous pentylenetetrazole-induced seizures at 300 mg/kg, ip after 0.25 hrs; format: functional, organism-based; parameters: dose 300 mg/kg; outline: as §1
Rattus norvegicus = species: Rattus norvegicus; test: Selectivity ratio of Ki for adenosine A1 receptor in rat brain cortical membrane to Ki for adenosine A2A receptor in rat brain striatal membrane; format: cell membranes; outline: as §2
Adenosine receptor A2a [20] = target: Adenosine receptor A2a (Homo sapiens, UniProt P29274); test: Displacement of [3H]MSX-2 from human recombinant adenosine A2A receptor expressed in CHO cells; format: cell-based
Chain of Adenosine receptor A2a (Homo sapiens, UniProt P29274) (P29274 whole entry): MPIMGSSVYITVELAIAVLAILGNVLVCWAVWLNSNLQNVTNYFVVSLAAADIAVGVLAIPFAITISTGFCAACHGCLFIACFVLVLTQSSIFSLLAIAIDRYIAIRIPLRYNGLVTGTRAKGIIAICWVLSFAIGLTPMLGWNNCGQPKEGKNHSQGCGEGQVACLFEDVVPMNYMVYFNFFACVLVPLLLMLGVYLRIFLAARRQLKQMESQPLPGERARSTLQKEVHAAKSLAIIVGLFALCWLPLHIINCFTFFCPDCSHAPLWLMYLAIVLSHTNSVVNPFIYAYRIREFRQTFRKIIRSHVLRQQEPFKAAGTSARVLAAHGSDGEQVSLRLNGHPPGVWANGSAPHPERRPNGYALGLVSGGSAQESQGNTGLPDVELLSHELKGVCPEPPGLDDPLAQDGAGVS

Mus musculus [21] = test: Toxicity in F1 albino mouse assessed as mortality following clonic seizures at 300 mg/kg, ip after 0.5 hrs; format: organism-based; parameters: dose 300 mg/kg, route intraperitoneal; conditions: in vivo
Outline: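 Male albino F-1 mice (18–25 g) were dosed i.p. with a suspension in 0.5% methylcellulose in water at 30, 100 and 300 mg/kg. Screening used MES, subcutaneous pentylenetetrazole (ScMet) and rotorod tests, with 1–5 mice per seizure test.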

SMILES	Activity (Mus musculus [1])	Activity (Mus musculus [2])	Activity (Mus musculus [3])	Ki (Adenosine receptor A1 [4])	Ki (Adenosine receptor A2a [6])	Activity (Mus musculus [7])	Activity (Mus musculus [8])	Activity (Mus musculus [9])	Activity (Mus musculus [11])	Activity (Mus musculus [13])	Activity (Mus musculus [14])	Activity (Mus musculus [15])	Activity (Mus musculus [19])	Ratio Ki (Rattus norvegicus)	also measured
Cn1c(=O)c2c(nc3n2CCCN3CCC2=CCCCC2)n(C)c1=O	Non-toxic	inactive	Non-toxic	14.7 µM	0.5 µM	inactive	inactive	Non-toxic	inactive	inactive	inactive	Non-toxic	inactive	44	Activity (Mus musculus [5]): inactive; Ki (Adenosine receptor A1 [10]): 6.9 µM; Ratio Ki (CHO [12]): 2; Ki (Adenosine receptor A3): > 10 µM; Ratio Ki (CHO [16]): 2; inhibition [17]: 23%; inhibition [18]: 6%; Ki (Adenosine receptor A2b): > 10 µM; Ki (Adenosine receptor A2a [20]): 0.933 µM
Cn1c(=O)c2c(nc3n2CCCN3C2CCCC2)n(C)c1=O	Non-toxic	inactive	Non-toxic	5.31 µM	1 µM	inactive	inactive	Non-toxic	inactive	Active	inactive	Non-toxic	inactive	5	Activity (Mus musculus [21]): Toxic
